The source made the active and inactive calls. The rule behind the calls is not given here.
How the values were obtained:
hTERT-BJ [1] = test: Induction of autophagy in human hTERT-BJ cells transformed with hTert, small t, shRNAs against p53 and pRb and H-RasV12-ER assessed as increase in LC3-2 to LC3-1 ratio at 5 uM after 24 hrs by immunoblot analysis relative to control; assay type: functional
Summary of the method: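 Fully transformed BJ fibroblasts (hTert, small t, shRNAs to p53 and pRb, H-RasV12-ER) grown at 37 °C, 5% CO2 in 10% FBS medium; treated 24 h at 5 μM. Triton lysis, 14% SDS-PAGE, LC3 immunoblot; LC3-II/LC3-I band ratio relative to DMSO-treated control, under 2-fold induction deemed insignificant.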

hTERT-BJ [2] = test: Cell cycle arrest in human hTERT-BJ cells transformed with hTert, small t, shRNAs against p53 and pRb and H-RasV12-ER assessed as accumulation at sub-G1 phase at 5 uM after 48 hrs; assay type: functional, cell-based
Summary of the method: (§1)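 Isogenic normal and fully transformed BJ fibroblasts (hTert, small t, shRNAs to p53 and pRb, H-RasV12-ER) exposed to 5 μM for 48 h. Percentage of cells in sub-G1 phase determined as a cell death measure.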

hTERT-BJ [3] = test: Inhibition of mitotic progression in human hTERT-BJ cells transformed with hTert, small t, shRNAs against p53 and pRb and H-RasV12-ER assessed as increase in phosphorylated histone H3 (Ser10) level at 5 uM after 24 hrs by immunoblot analysis relative to control; assay type: functional
Summary of the method: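 Fully transformed BJ fibroblasts (hTert, small t, shRNAs to p53 and pRb, H-RasV12-ER) treated 24 h at 5 μM. Immunoblot protocol as for HeLa. pH3 (Ser10) band intensity expressed as fold of DMSO control; under 2-fold counted as insignificant.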

BJ = test: Cell cycle arrest in human BJ cells assessed as accumulation at sub-G1 phase at 5 uM after 48 hrs; assay type: cell-based; summary of the method: as §1
[4] = Half life in pooled male rat liver microsomes at 3 uM preincubated for 5 mins followed by NADPH addition measured after 45 mins by LC-MS/MS method; assay type: ADME, microsome
Summary of the method: (§2)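 Pooled female or male rat liver microsomes (0.3 mg protein/mL) with 3 μM substrate in 0.1 M phosphate buffer pH 7.4, pre-incubated 5 min at 37 °C, started with 1 mM NADPH. Samples at 0-45 min quenched in cold acetonitrile with internal standard, analysed by LC-MS/MS. Triplicates; midazolam positive control, no-NADPH negative control.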

[5] = Half life in pooled female rat liver microsomes at 3 uM preincubated for 5 mins followed by NADPH addition measured after 45 mins by LC-MS/MS method; assay type: ADME, microsome; summary of the method: as §2
[6] = Intrinsic clearance in pooled male rat liver microsomes assessed per mg protein at 3 uM preincubated for 5 mins followed by NADPH addition measured after 45 mins by LC-MS/MS method; assay type: ADME, microsome; conditions: read-out: CLH
Summary of the method: (§3)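 Pooled female or male rat liver microsomes (0.3 mg protein/mL) with substrate at final 3 μM in 0.1 M phosphate pH 7.4. Pre-incubated 5 min at 37 °C, then started with NADPH (final 1 mM). Sampled at 0–45 min in triplicate, quenched with cold acetonitrile plus internal standard. Parent measured by LC-MS/MS. Midazolam as positive control; no-NADPH negative control.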

[7] = Intrinsic clearance in pooled female rat liver microsomes assessed per mg protein at 3 uM preincubated for 5 mins followed by NADPH addition measured after 45 mins by LC-MS/MS method; assay type: ADME, microsome; conditions: read-out: CLH; summary of the method: as §3

Compound | fold change (FC) (hTERT-BJ [1]) | fold change (FC) (hTERT-BJ [3]) | also measured
N#C/C(=C/c1cccc2cnccc12)c1nc2ccccc2[nH]1 | 1.2 | 1.1 | Activity (hTERT-BJ [2]): inactive; Activity (BJ): Non-Toxic
N#C/C(=C\c1cccc2cccnc12)c1c[nH]c2ccccc12 | 0.6 | 1.3 | –
N#C/C(=C\c1cccc2cnccc12)c1c[nH]c2cc(Br)ccc12 | 0.7 | 1.6 | –
N#CC(Cc1cccc2cnccc12)c1c[nH]c2ccccc12 (configuration not stated) | 0.3 | 1.2 | –
N#C/C(=C\c1cccc2cnccc12)c1c[nH]c2ccc(Cl)cc12 | 2 | 1.4 | –
N#C/C(=C\c1ccnc2ccccc12)c1c[nH]c2ccccc12 | 0.4 | 1.4 | –
N#C/C(=C\c1cccc2ncccc12)c1c[nH]c2ccccc12 | 0.7 | 10.5 | Activity (hTERT-BJ [2]): Active; Activity (BJ): Toxic
N#C/C(=C\c1cccc2cnccc12)c1c[nH]c2ccc(Br)cc12 | 4 | 2.1 | half-life at 3 µM [4]: 19.6 min; half-life at 3 µM [5]: 43.8 min; microsomal CLint at 3 µM [6]: 118 µL/min/mg; microsomal CLint at 3 µM [7]: 53 µL/min/mg
N#C/C(=C\c1cncc2cnccc12)c1c[nH]c2ccccc12 | 1 | 1.4 | –
O=C(Nc1cccc2cnccc12)c1c[nH]c2ccccc12 | 0.4 | 1.4 | –
N#C/C(=C\c1cccc2ccncc12)c1c[nH]c2ccccc12 | 0.7 | 1.5 | –
N#C/C(=C\c1cccc2cnccc12)c1c[nH]c2c(Br)cccc12 | 2.2 | 1.4 | –
N#C/C(=C\c1cccc2cnccc12)c1n[nH]c2ccccc12 | 2 | 1.4 | –
N#C/C(=C\c1cccc2cnccc12)c1c[nH]c2ccc(F)cc12 | 0.5 | 0.9 | –
N#C/C(=C\c1cccc2cnccc12)c1c[nH]c2ncccc12 | 1.4 | 1.8 | –
N#C/C(=C\c1cccc2cnccc12)c1c[nH]c2ccc(OCCC3OCCO3)cc12 | 0.7 | 1 | –
COc1cccc2c(/C(C#N)=C/c3cccc4cnccc34)c[nH]c12 | 2.7 | 3.9 | –
